Experimental findings from ChEMBL document CHEMBL1123005, “1-Azacycloalkyl-1,4-benzodiazepin-2-ones with antianxiety-antidepressant actions” (J Med Chem, 1985) are described below.

pIC50: −log10 of the molar value. The source made the active and inactive calls. The calls are words filed in the database; no cut-off is given here.

The species entered for data set [1] is Rattus norvegicus. In words: Inhibitory activity against uptake of [3H]norepinephrine into rat brain synaptosomes. The data set is classed as functional. The gist of the method: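 P2 synaptosomes from male Wistar rat cerebral cortex incubated with [3H]norepinephrine at 37 °C for 20 min, with compound at 5-6 concentrations. Stopped by Krebs-Henseleit dilution and glass-fibre filtration, then scintillation counting. IC50 taken as the concentration giving 50% uptake inhibition.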

In data set [2] the test system is Mus musculus. In words: Effective dose against pentylenetetrazole intoxicity in mice administered orally. The data set is classed as functional.
The test system of data set [3] is Mus musculus. The data set can be described thus: Effective dose against tetrabenazine induced ptosis in mice administered subcutaneously. The data set is classed as functional. Conditions: sc. A digest of the protocol:
(§1)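 Male DS mice, 20-27 g, groups of five. Compound given po or sc in saline or gum arabic at 0.1 mL/10 g. Tetrabenazine 50 mg/kg sc given 1, 4 or 24 h later. Ptosis scored 1-4 at 1 h after TBZ, with ridit transformation. Dose for 50% prevention by regression.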

The subject of data set [4] is Mus musculus. The data set can be described thus: Effective dose against pentylenetetrazole intoxicity in mice administered through subcutaneous route; NE = no effect at 10 mg/kg. The data set is classed as functional, organism-based. Also on record: dose 10 mg/kg.
The subject of data set [5] is Rattus norvegicus. In words: Effective dose was evaluated by their anticonflict effect in rats when administered through oral route. The data set is classed as functional. A digest of the protocol:
(§2)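 Wistar rats in groups of 5-8, Geller-Seifter conflict procedure. Rats trained to lever-press for food on a variable-interval 60-s schedule. Oral dosing. A dose counted positive when shocks exceeded 12 or shock ratio exceeded 4 over four consecutive tone periods. ED50 with 95% limits by probit.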

Data set [6] relates to Mus musculus. The data set can be described thus: Effective dose against pentylenetetrazole intoxicity in mice administered orally; NE = no effect at dose 50 mg/kg. The data set is classed as functional, organism-based. On the set-up: dose 50 mg/kg.
Data set [7] has as its system Mus musculus. The data set can be described thus: Effective dose against tetrabenazine induced ptosis in mice administered orally. The data set is classed as functional. A digest of the protocol:
as §1

Data set [8] in a line: Acute toxicity was measured in mice after peroral administration (1293-1506). The data set is classed as organism-based. Conditions: mouse, in vivo, po. A digest of the protocol: (§3)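 Male DS mice, 20-26 g, given compound orally; mortality checked the day after treatment in groups of 10. LD50 by probit method, or by up-and-down method of Brownlee et al. (n = 5) where estimated.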

For data set [9], the target named is GABA-A receptor; anion channel (Rattus norvegicus) (UniProt O09028+P15431+P18506+P18508+P19969+P20236+P23574+P23576+P28471+P28473+P30191+P62813+P63079+P63138+Q91ZM7+Q9ES14). The data set can be described thus: Binding constant was determined by displacing potential to [3H]-diazepam binding in cerebral cortex homogenates of rat. The data set is classed as tissue-based. A digest of the protocol: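 Wistar rat cerebral cortex homogenate incubated with compound and 2 nM [3H]diazepam at 0 °C for 60 min. Bound label trapped on glass filters and counted by scintillation. Ki = IC50/(1 + L/Kd).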

Data set [10] deals with Mus musculus. The data set can be described thus: Effective dose against pentylenetetrazole intoxicity in mice administered subcutaneously at 20 mg/kg. The following applies: sc, route subcutaneous. The data set is classed as functional.
A short description of data set [11]: Acute toxicity was measured in mice after peroral administration (805-1213). The data set is classed as organism-based. The following applies: mouse, in vivo, po. The gist of the method:
as §3

Data set [12] concerns Rattus norvegicus. The data set can be described thus: Percent inhibition was evaluated by their anticonflict effect in rats when administered through oral route at 32 mg/kg. The data set is classed as functional. A digest of the protocol: as §2
Data set [13] can be described thus: Acute toxicity was measured in mice after peroral administration (1306-1666). The following applies: mouse, in vivo, po. The data set is classed as organism-based. A digest of the protocol: as §3
Data set [14] concerns Rattus norvegicus. The data set can be described thus: Percent anticonflict effect in rats when administered through oral route at 16 mg/kg. The data set is classed as functional. The gist of the method: as §2
The test system of data set [15] is Mus musculus. In words: Effective dose against tetrabenazine induced ptosis in mice administered subcutaneously at 50 mg/kg. The data set is classed as functional. The following applies: sc, route subcutaneous. A digest of the protocol: as §1
The subject of data set [16] is Mus musculus. The data set can be described thus: Effective dose against pentylenetetrazole intoxicity in mice administered through subcutaneous route. The data set is classed as functional. The following applies: sc.
Data set [17] relates to Mus musculus. The data set can be described thus: Percent inhibition against tetrabenazine induced ptosis in mice administered subcutaneously 50 mg/kg. The data set is classed as functional. Conditions: sc, route subcutaneous. The gist of the method:
as §1

Data set [18] deals with Mus musculus. The data set can be described thus: Effective dose against pentylenetetrazole intoxicity in mice administered orally;NE = no effect at 50 mg/kg. Also on record: dose 50 mg/kg. The data set is classed as functional, organism-based.
Data set [19] deals with Rattus norvegicus. In words: Percent inhibition was evaluated by their anticonflict effect in rats when administered through oral route at 8 mg/kg. The data set is classed as functional. A digest of the protocol: as §2
In data set [20] the test system is Mus musculus. In words: Effective dose against tetrabenazine induced ptosis in mice administered orally. The data set is classed as functional. Conditions: po. The gist of the method: as §1
The test system of data set [21] is Mus musculus. The data set can be described thus: Percent inhibition against pentylenetetrazole intoxicity in mice administered orally at 50 mg/kg. The data set is classed as functional. The following applies: route oral.
In data set [22] the test system is Mus musculus. In words: Effective dose against pentylenetetrazole intoxicity in mice administered orally; NE = no effect at 200 mg/kg. The data set is classed as functional, organism-based. Also on record: dose 200 mg/kg.
Data set [23] concerns Rattus norvegicus. The data set can be described thus: Percent inhibition against anticonflict effect in rats when administered through oral route; at 32 mg/kg. The data set is classed as functional. A digest of the protocol: as §2
The nature of data set [24]: Acute toxicity was measured in mice after peroral administration. The data set is classed as organism-based. The following applies: mouse, in vivo, po. A digest of the protocol:
as §3

Data set [25] has as its system Mus musculus. The data set can be described thus: Effective dose against pentylenetetrazole intoxicity in mice administered subcutaneously; NE = not effective at dose 10 mg/kg. The data set is classed as functional, organism-based. On the set-up: dose 10 mg/kg.
Data set [26] deals with Mus musculus. The data set can be described thus: Effective dose against tetrabenazine induced ptosis in mice administered through subcutaneous route. The data set is classed as functional. The following applies: sc. The gist of the method: as §1
[27] abbreviates: Mus musculus, po, read-out: ED50.

The term pIC50 denotes −log10 of the IC50, conventionally taken in molar units. Higher therefore signals a small IC50. A word on the ED50: it is the dose that gives a 50% effect, or the effect in half of the subjects. For orientation: LD50 means the dose at which mortality reaches 50%. Regarding `O=C1CN=C(c2ccccc2)c2cc(Cl)ccc2N1C1CCNCC1`, in [1], the pIC50 was 6.76. For the same compound, the ED50 is 36.5 mg/kg in data set [2] (setting [27]); 0.172 mg/kg in data set [3]; 11.8 mg/kg in [5]; 0.48 mg/kg in data set [7]; 0.48 mg/kg in data set [7] (setting [27]). The ED50 result in data set [4] and in [6] was “inactive” in each case. The compound further returned an LD50 in data set [8] of 1390 mg/kg. Besides, the K2 in data set [9] was 0.35 µM.

The inhibition in vivo is the relative decrease from the control value, in per cent. Read a high inhibition in vivo as a strong effect. Take `CN1CCC(N2C(=O)CN=C(c3ccccc3)c3cc(Cl)ccc32)CC1`: the 50% effective dose (ED50) in data set [2] (setting [27]) is 29.9 mg/kg; in data set [3], 0.85 mg/kg; in data set [5], 8.4 mg/kg; in data set [7], 0.74 mg/kg; in [7] (setting [27]), 0.58 mg/kg. Further, the inhibition in vivo at 20 mg/kg in [10] came to 50%.

In data set [1], `O=C1CN=C(c2ccccc2F)c2cc(F)ccc2N1C1CCNCC1` had a negative logarithm of the IC50 (pIC50) of 7.10. The ED50 in data set [2] worked out at 27.55 mg/kg; in [2] (setting [27]) it was 32.1 mg/kg; in data set [7] (setting [27]), 0.38 mg/kg. In addition, the LD50 in data set [11] was 939 mg/kg. Besides, 32 mg/kg produced 50% inhibition in vivo in data set [12]. The same compound registered a K2 in data set [9] of 0.15 µM.

Regarding `O=C1CN=C(c2ccccc2F)c2cc(Cl)ccc2N1C1CCNCC1`, the pIC50 in data set [1] was 6.93. The median effective dose (ED50) in [2] turned out to be 11.39 mg/kg; in [2] (setting [27]) it was 14.2 mg/kg; in data set [3], 0.08 mg/kg; in data set [5] it was 6.51 mg/kg; in data set [7] it was 0.67 mg/kg; in data set [7] (setting [27]), 0.76 mg/kg. This compound also came in with a 50% lethal dose (LD50) in data set [13] of 1480 mg/kg. This compound also registered a K2 in data set [9] of 0.036 µM.

For the compound `CN1CCC(N2C(=O)CN=C(c3ccccc3)c3cc(F)ccc32)CC1`, the ED50 in data set [2] was 25.79 mg/kg; in data set [2] (setting [27]), 30 mg/kg; in [7] (setting [27]), 1.41 mg/kg. The compound also showed an inhibition in vivo at 16 mg/kg in data set [14] of 20%. The K2 in data set [9] was 2.42 µM.

In data set [1], `CN1CCC(N2C(=O)CN=C(c3ccccc3Cl)c3cc(Cl)ccc32)CC1` had a negative-log IC50 (pIC50) of 4.40. The ED50 in [2] (setting [27]) worked out at 3.24 mg/kg; in data set [7] (setting [27]), 26.1 mg/kg; in data set [16], 1.69 mg/kg. In data set [15], testing at 50 mg/kg gave an inhibition in vivo of 23%. This compound showed a K2 in data set [9] of 0.021 µM.

In data set [17], `CN1CCC(N2C(=O)CN=C(c3ccccc3F)c3cc(Cl)c(Cl)cc32)CC1` showed an inhibition in vivo at 50 mg/kg of 64%. The ED50 result in [18] and in [4] was “inactive” in each case. The K2 in [9] came out at 0.8 µM.

As for `O=C1CN=C(c2ccccc2F)c2cc(Cl)ccc2N1C1CCNC1` (stereo not drawn), the values for the 50% effective dose (ED50) in data set [2] (setting [27]), in data set [3] and in data set [20] were 20.1 mg/kg, 28.9 mg/kg and 0.4 mg/kg, respectively. For the same compound, testing at 8 mg/kg in data set [19] gave an inhibition in vivo of 60%. In addition, the K2 in data set [9] was found to be 0.73 µM.

Compound `O=C1CN=C(c2ccccc2)c2cc(F)ccc2N1C1CCNCC1` showed a negative logarithm of the IC50 (pIC50) in data set [1] of 7.23. Moreover, in [7] (setting [27]), the ED50 was 0.39 mg/kg. For the same compound, the inhibition in vivo at 50 mg/kg in data set [21] worked out at 12.5%. Moreover, in data set [12], the inhibition in vivo at 32 mg/kg was found to be 60%. In data set [9], this compound gave a K2 of 2 µM.

`O=C1CN=C(c2ccccc2)c2ccccc2N1C1CCNCC1` gave a negative-log IC50 (pIC50) in data set [1] of 7.54. Further, the ED50 result in data set [22] and in [4] was “inactive” throughout. In data set [23], this compound displayed an inhibition in vivo at 32 mg/kg of 20%. In addition, the ED50 in [3] was found to be 0.06 mg/kg; in data set [7] (setting [27]), 0.26 mg/kg. This compound displayed a median lethal dose (LD50) in [24] of 1240 mg/kg. This compound displayed a K2 in [9] of 1.3 µM.

Take `CCOC(=O)N1CCC(N2C(=O)CN=C(c3ccccc3)c3ccccc32)CC1`: the ED50 entry in data set [25] was “inactive”. Besides, the 50% effect level in [26] (ED50) was put at a dose of 0.65 mg/kg. The compound further displayed a K2 in [9] of 2.3 µM.
